Drawing on ChEMBL document CHEMBL1123568 (J Med Chem, 1987), this text covers MIC for three compounds.

Converted amounts (≈) assume the structure as drawn. Some results are limits rather than exact numbers.

What all share (format): functional
One assay relates to Micrococcus luteus. Description: Antimicrobial activity against the micrococcus luteus 9341 by 2-fold agar dilution method using brain-heart infusion agar. (In general: In agar dilution the substance is mixed into plates at graded concentrations.)
Assay [1] deals with Staphylococcus aureus. Description: Antimicrobial activity against the Staphylococcus aureus ATCC 6538 P by 2-fold agar dilution method using brain-heart infusion agar. To be noted: ATCC 6538, Brain. The essentials: (§1)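 Read-out is the MIC, found by twofold agar dilution in brain-heart infusion agar. Strains were Escherichia coli H560, Staphylococcus aureus 45 and Staphylococcus aureus ATCC 6538 P.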

A further assay relates to Acinetobacter. The assay can be described thus: Antimicrobial activity against the acinetobacter sp. CMX 669 by 2-fold agar dilution method using brain-heart infusion agar.
Another assay relates to Streptococcus agalactiae. Description: Antimicrobial activity against the streptococcus agalactiae CMX 508 by 2-fold agar dilution method using brain-heart infusion agar.
The subject of another assay is Klebsiella aerogenes. Description: Antimicrobial activity against the enterobacter aerogenes ATCC 13048 by 2-fold agar dilution method using brain-heart infusion agar. To be noted: ATCC 13048, Brain.
The subject of assay [2] is Pseudomonas aeruginosa. The assay can be described thus: Antimicrobial activity against the Pseudomonas aeruginosa K 799/WT by 2-fold agar dilution method using brain-heart infusion agar.
For assay [3], the system named is Escherichia coli. The assay can be described thus: Antimicrobial activity against the Escherichia coli JUHL by 2-fold agar dilution method using brain-heart infusion agar.
Assay [4] relates to Staphylococcus epidermidis. Description: Antimicrobial activity against the Staphylococcus epidermis 3519 by 2-fold agar dilution method using brain-heart infusion agar.
In a further assay the test system is Klebsiella pneumoniae. Description: Antimicrobial activity against the klebsiella pneumoniae 8045 by 2-fold agar dilution method using brain-heart infusion agar.
In assay [5] the test system is Streptococcus pyogenes. Description: Antimicrobial activity against the streptococcus pyogenes EES 61 by 2-fold agar dilution method using brain-heart infusion agar.
In assay [6] the test system is Escherichia coli. The assay can be described thus: Antimicrobial activity against the Escherichia coli H560 by 2-fold agar dilution method using brain-heart infusion agar. The essentials:
as §1

Assay [7] relates to Streptococcus pyogenes. Description: Antimicrobial activity against the streptococcus pyogenes 2548 by 2-fold agar dilution method using brain-heart infusion agar.
Assay [8] concerns Staphylococcus aureus. The assay can be described thus: Antimicrobial activity against the Staphylococcus aureus 45 by 2-fold agar dilution method using brain-heart infusion agar. The essentials:
as §1

In the next assay the test system is Streptococcus equinus. The assay can be described thus: Antimicrobial activity against the streptococcus bovis A 5169 by 2-fold agar dilution method using brain-heart infusion agar.
Assay [9] has as its system Pseudomonas aeruginosa. The assay can be described thus: Antimicrobial activity against the Pseudomonas aeruginosa K 799/61 by 2-fold agar dilution method using brain-heart infusion agar.
The test system of another assay is Enterococcus faecium. Description: Antimicrobial activity against the faecium ATCC 8043 by 2-fold agar dilution method using brain-heart infusion agar. To be noted: ATCC 8043, Brain.

Regarding `C[C@@H]1COc2c(N3CCN(C)CC3)c(F)cc3c(=O)c(C(=O)O)cn1c23` [DEXTROFLOXACINE], the minimal inhibitory concentration (MIC) against Micrococcus luteus was over 9.75 µg/mL; against Staphylococcus aureus [1] it was 4.8 µg/mL (≈ 13.3 µM); against Acinetobacter it was 9.75 µg/mL (≈ 27 µM); against Streptococcus agalactiae, over 9.75 µg/mL; against Klebsiella aerogenes, 9.75 µg/mL (≈ 27 µM); against Pseudomonas aeruginosa [2], 9.75 µg/mL (≈ 27 µM). Besides, the minimum inhibitory concentration (MIC) in the assay on Escherichia coli [3] was 1.21 µg/mL (≈ 3.35 µM); in assay [4] it was 4.8 µg/mL (≈ 13.3 µM); against Klebsiella pneumoniae, 1.21 µg/mL (≈ 3.35 µM); in the assay with Streptococcus pyogenes [5] it was over 9.75 µg/mL; against Escherichia coli [6] it was 9.75 µg/mL (≈ 27 µM); in the assay on Streptococcus pyogenes [7], over 9.75 µg/mL. Moreover, the MIC against Staphylococcus aureus [8] is 9.75 µg/mL (≈ 27 µM); against Streptococcus equinus, over 9.75 µg/mL; with Pseudomonas aeruginosa [9] it was 1.21 µg/mL (≈ 3.35 µM); in the assay with Enterococcus faecium it was over 9.75 µg/mL.
On to `C[C@H]1COc2c(N3CCN(C)CC3)c(F)cc3c(=O)c(C(=O)O)cn1c23.C[C@H]1COc2c(N3CCN(C)CC3)c(F)cc3c(=O)c(C(=O)O)cn1c23.O` [LEVOFLOXACIN], for which the minimum inhibitory concentration (MIC) with Micrococcus luteus is 1.21 µg/mL; against Staphylococcus aureus [1] it was 0.15 µg/mL; in the assay on Acinetobacter it was 0.3 µg/mL; against Streptococcus agalactiae, 1.21 µg/mL; in the assay on Klebsiella aerogenes, 0.07 µg/mL; in the assay with Pseudomonas aeruginosa [2], under 0.04 µg/mL. Besides, the minimum inhibitory concentration (MIC) is 0.07 µg/mL against Escherichia coli [3]; 0.3 µg/mL in assay [4]; under 0.04 µg/mL in the assay with Klebsiella pneumoniae; 0.46 µg/mL against Streptococcus pyogenes [5]; 0.04 µg/mL with Escherichia coli [6]; 0.26 µg/mL against Streptococcus pyogenes [7]. The minimum inhibitory concentration (MIC) turned out to be 0.3 µg/mL in the assay with Staphylococcus aureus [8], 1.21 µg/mL with Streptococcus equinus, 0.07 µg/mL with Pseudomonas aeruginosa [9] and 0.46 µg/mL against Enterococcus faecium.
Take `CC1COc2c(N3CCN(C)CC3)c(F)cc3c(=O)c(C(=O)O)cn1c23` (stereo not drawn) [OFLOXACIN]: the MIC in the assay on Micrococcus luteus is 3.1 µg/mL (≈ 8.58 µM); with Staphylococcus aureus [1], 0.2 µg/mL (≈ 0.553 µM); against Acinetobacter, 0.39 µg/mL (≈ 1.08 µM); in the assay on Streptococcus agalactiae it was 1.56 µg/mL (≈ 4.32 µM); in the assay with Klebsiella aerogenes, 0.2 µg/mL (≈ 0.553 µM); in the assay on Pseudomonas aeruginosa [2] it was 0.39 µg/mL (≈ 1.08 µM). Further, the MIC with Escherichia coli [3] worked out at 0.05 µg/mL (≈ 0.138 µM); in [4], 0.39 µg/mL (≈ 1.08 µM); against Klebsiella pneumoniae it was 0.05 µg/mL (≈ 0.138 µM); with Streptococcus pyogenes [5] it was 0.78 µg/mL (≈ 2.16 µM); against Escherichia coli [6], 0.1 µg/mL (≈ 0.277 µM); in the assay on Streptococcus pyogenes [7], 0.39 µg/mL (≈ 1.08 µM). The MIC is 0.39 µg/mL (≈ 1.08 µM) in the assay with Staphylococcus aureus [8], 1.56 µg/mL (≈ 4.32 µM) against Streptococcus equinus, 0.1 µg/mL (≈ 0.277 µM) against Pseudomonas aeruginosa [9] and 0.78 µg/mL (≈ 2.16 µM) against Enterococcus faecium.

As a reminder, the MIC is the lowest concentration that inhibits growth of the organism.
